Test system: Escherichia coli
Assay: Antibacterial activity against Escherichia coli ATCC 25922 after 16 to 20 hrs by broth microdilution method
Type: functional
Conditions: not given
Method in brief: (§1)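 Broth microdilution per CLSI. Bacteria grown 4-6 h (about 10⁸ CFU/mL), then diluted to about 10⁶ CFU/mL. Medium: Mueller-Hinton broth, except Luria-Bertani broth for E. coli. Compounds in sterile water, twofold series 256-0.5 µg/mL, mixed 1:1 with inoculum, 37 °C for 16-20 h. MIC is the lowest concentration without visible growth. Duplicate wells; experiment repeated at least twice.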

Row | SMILES | MIC [µg/mL]
1 | C[C@@H](O)[C@H]1C(=O)N2C(C(=O)O)=C(S[C@@H]3CN[C@H](C(=O)N(C)C)C3)[C@H](C)[C@H]12 [MEROPENEM] | < 0.125
2 | CCCC[N+](C)(C)CC(=O)Nc1ccc(C(=O)/C=C/c2cccs2)cc1.[Cl-] | 64
3 | CCCCCCCC[N+](C)(C)CC(=O)Nc1ccc(C(=O)/C=C/c2cc([N+](=O)[O-])ccc2OCC)cc1.[Cl-] | > 128
4 | CCCCCCCCCCCCCCCCCC[N+](C)(C)CC(=O)Nc1ccc(C(=O)/C=C/c2ccccc2F)cc1.[Cl-] | > 128
5 | CCCC[N+](C)(C)CC(=O)Nc1ccc(C(=O)/C=C/c2ccccc2F)cc1.[Cl-] | 64
6 | CCCC[N+](C)(C)CC(=O)Nc1ccc(C(=O)/C=C/c2ccncc2)cc1.[Cl-] | > 128
7 | CCCCCCCC[N+](C)(C)CC(=O)Nc1cccc(C(=O)/C=C/c2cccs2)c1.[Cl-] | 16

More lines, now with the values ahead:

Row | MIC [µg/mL] | SMILES
8 | 16 | CCCCCCCC[N+](C)(C)CC(=O)Nc1ccc(C(=O)/C=C/c2cccc(Br)n2)cc1.[Cl-]
9 | 16 | CCCCCCCC[N+](C)(C)CC(=O)Nc1ccc(C(=O)/C=C/c2ccncc2)cc1.[Cl-]
10 | > 128 | CCCCCCCC[N+](C)(C)CC(=O)Nc1ccc(C(=O)/C=C/c2cccc(F)c2)cc1.[Cl-]
11 | 16 | CCCCCCCC[N+](C)(C)CC(=O)Nc1ccc(C(=O)/C=C/c2cccnc2)cc1.[Cl-]
12 | 16 | CCCCCCCC[N+](C)(C)CC(=O)Nc1ccc(C(=O)/C=C/c2ccc(C(C)(C)C)cc2)cc1.[Cl-]
13 | > 128 | CCCCCCCCCCCCCC[N+](C)(C)CC(=O)Nc1ccc(C(=O)/C=C/c2ccccc2F)cc1.[Cl-]
14 | 128 | CCCCCCCC[N+](C)(C)CC(=O)Nc1ccc(C(=O)/C=C/c2c(F)cccc2F)cc1.[Cl-]
15 | 8 | CCCCCCCC[N+](C)(C)CC(=O)Nc1ccc(C(=O)/C=C/c2ncccc2F)cc1.[Cl-]
16 | 16 | CCCCCCCCCCCC[N+](C)(C)CC(=O)Nc1ccc(C(=O)/C=C/c2ccccc2F)cc1.[Cl-]
17 | 16 | CCCCCCCC[N+](C)(C)CC(=O)Nc1ccc(C(=O)/C=C/c2ccccn2)cc1.[Cl-]

Test system: Staphylococcus aureus
Assay: Antibacterial activity against Staphylococcus aureus ATCC 29213 after 16 to 20 hrs by broth microdilution method
Type: functional
Conditions: not given
Method in brief: as §1

Row | SMILES | MIC [µg/mL]
18 | CCCC[N+](C)(C)CC(=O)Nc1ccc(C(=O)/C=C/c2cccs2)cc1.[Cl-] | 32
19 | CCCCCCCC[N+](C)(C)CC(=O)Nc1ccc(C(=O)/C=C/c2cc([N+](=O)[O-])ccc2OCC)cc1.[Cl-] | 8
20 | CCCCCCCCCCCCCCCCCC[N+](C)(C)CC(=O)Nc1ccc(C(=O)/C=C/c2ccccc2F)cc1.[Cl-] | > 128
21 | CCCC[N+](C)(C)CC(=O)Nc1ccc(C(=O)/C=C/c2ccccc2F)cc1.[Cl-] | 16
22 | CCCC[N+](C)(C)CC(=O)Nc1ccc(C(=O)/C=C/c2ccncc2)cc1.[Cl-] | 128
23 | CCCCCCCC[N+](C)(C)CC(=O)Nc1cccc(C(=O)/C=C/c2cccs2)c1.[Cl-] | 2

The next lines start with the values.

Row | MIC [µg/mL] | SMILES
24 | 4 | CCCCCCCC[N+](C)(C)CC(=O)Nc1ccc(C(=O)/C=C/c2cccc(Br)n2)cc1.[Cl-]
25 | 4 | CCCCCCCC[N+](C)(C)CC(=O)Nc1ccc(C(=O)/C=C/c2ccncc2)cc1.[Cl-]
26 | 32 | CCCCCCCC[N+](C)(C)CC(=O)Nc1ccc(C(=O)/C=C/c2cccc(F)c2)cc1.[Cl-]
27 | 4 | CCCCCCCC[N+](C)(C)CC(=O)Nc1ccc(C(=O)/C=C/c2cccnc2)cc1.[Cl-]
28 | 2 | CCCCCCCC[N+](C)(C)CC(=O)Nc1ccc(C(=O)/C=C/c2ccc(C(C)(C)C)cc2)cc1.[Cl-]
29 | 8 | CCCCCCCCCCCCCC[N+](C)(C)CC(=O)Nc1ccc(C(=O)/C=C/c2ccccc2F)cc1.[Cl-]
30 | 32 | CCCCCCCC[N+](C)(C)CC(=O)Nc1ccc(C(=O)/C=C/c2c(F)cccc2F)cc1.[Cl-]
31 | 2 | CCCCCCCC[N+](C)(C)CC(=O)Nc1ccc(C(=O)/C=C/c2ncccc2F)cc1.[Cl-]
32 | 4 | CCCCCCCCCCCC[N+](C)(C)CC(=O)Nc1ccc(C(=O)/C=C/c2ccccc2F)cc1.[Cl-]
33 | 4 | CCCCCCCC[N+](C)(C)CC(=O)Nc1ccc(C(=O)/C=C/c2ccccn2)cc1.[Cl-]

Test system: not listed separately
Assay: Hemolytic activity in sheep RBC after 1 hr
Type: ADME, cell-based, Ovis aries, Erythrocyte
Conditions: sheep red blood cells (erythrocytes)
Method in brief: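 Sheep red blood cells (150 µL suspension) mixed with 50 µL of compound dilutions (5120-10 µg/mL), 1 h at 37 °C, then centrifuged. Supernatant read at 540 nm. Percent hemolysis calculated relative to RBC-only control (0%) and 0.1% Triton X-100 (100%).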

Row | SMILES | HC50 at 1 h [µg/mL]
34 | CCCCCCCC[N+](C)(C)CC(=O)Nc1ccc(C(=O)/C=C/c2cccc(Br)n2)cc1.[Cl-] | 363
35 | CCCC[N+](C)(C)CC(=O)Nc1ccc(C(=O)/C=C/c2cccs2)cc1.[Cl-] | 360
36 | CCCCCCCC[N+](C)(C)CC(=O)Nc1ccc(C(=O)/C=C/c2ccncc2)cc1.[Cl-] | 200
37 | CCCCCCCC[N+](C)(C)CC(=O)Nc1ccc(C(=O)/C=C/c2cccc(F)c2)cc1.[Cl-] | 68
38 | CCCCCCCC[N+](C)(C)CC(=O)Nc1ccc(C(=O)/C=C/c2cccnc2)cc1.[Cl-] | 127
39 | CCCCCCCC[N+](C)(C)CC(=O)Nc1ccc(C(=O)/C=C/c2ccc(C(C)(C)C)cc2)cc1.[Cl-] | 284
40 | CCCCCCCCCCCCCC[N+](C)(C)CC(=O)Nc1ccc(C(=O)/C=C/c2ccccc2F)cc1.[Cl-] | 192
41 | CCCCCCCC[N+](C)(C)CC(=O)Nc1ccc(C(=O)/C=C/c2cc([N+](=O)[O-])ccc2OCC)cc1.[Cl-] | 102
42 | CCCCCCCCCCCCCCCCCC[N+](C)(C)CC(=O)Nc1ccc(C(=O)/C=C/c2ccccc2F)cc1.[Cl-] | 444
43 | CCCCCCCC[N+](C)(C)CC(=O)Nc1ccc(C(=O)/C=C/c2c(F)cccc2F)cc1.[Cl-] | 50
44 | CCCC[N+](C)(C)CC(=O)Nc1ccc(C(=O)/C=C/c2ccccc2F)cc1.[Cl-] | 262
45 | CCCC[N+](C)(C)CC(=O)Nc1ccc(C(=O)/C=C/c2ccncc2)cc1.[Cl-] | > 500
46 | CCCCCCCC[N+](C)(C)CC(=O)Nc1ccc(C(=O)/C=C/c2ncccc2F)cc1.[Cl-] | 83
47 | CCCCCCCCCCCC[N+](C)(C)CC(=O)Nc1ccc(C(=O)/C=C/c2ccccc2F)cc1.[Cl-] | 293
48 | CCCCCCCC[N+](C)(C)CC(=O)Nc1cccc(C(=O)/C=C/c2cccs2)c1.[Cl-] | 249
49 | CCCCCCCC[N+](C)(C)CC(=O)Nc1ccc(C(=O)/C=C/c2ccccn2)cc1.[Cl-] | 187

Test system: Enterococcus faecalis
Assay: Antibacterial activity against Enterococcus faecalis ATCC 29212 after 16 to 20 hrs by broth microdilution method
Type: functional
Conditions: not given
Method in brief: as §1

Row | SMILES | MIC [µg/mL]
50 | CCCC[N+](C)(C)CC(=O)Nc1ccc(C(=O)/C=C/c2cccs2)cc1.[Cl-] | 32
51 | CCCCCCCC[N+](C)(C)CC(=O)Nc1ccc(C(=O)/C=C/c2cc([N+](=O)[O-])ccc2OCC)cc1.[Cl-] | 2
52 | CCCCCCCCCCCCCCCCCC[N+](C)(C)CC(=O)Nc1ccc(C(=O)/C=C/c2ccccc2F)cc1.[Cl-] | > 128
53 | CCCC[N+](C)(C)CC(=O)Nc1ccc(C(=O)/C=C/c2ccccc2F)cc1.[Cl-] | 16
54 | CCCC[N+](C)(C)CC(=O)Nc1ccc(C(=O)/C=C/c2ccncc2)cc1.[Cl-] | 128
55 | CCCCCCCC[N+](C)(C)CC(=O)Nc1cccc(C(=O)/C=C/c2cccs2)c1.[Cl-] | 4

Further lines, results first:

Row | MIC [µg/mL] | SMILES
56 | 8 | CCCCCCCC[N+](C)(C)CC(=O)Nc1ccc(C(=O)/C=C/c2cccc(Br)n2)cc1.[Cl-]
57 | 8 | CCCCCCCC[N+](C)(C)CC(=O)Nc1ccc(C(=O)/C=C/c2ccncc2)cc1.[Cl-]
58 | 64 | CCCCCCCC[N+](C)(C)CC(=O)Nc1ccc(C(=O)/C=C/c2cccc(F)c2)cc1.[Cl-]
59 | 8 | CCCCCCCC[N+](C)(C)CC(=O)Nc1ccc(C(=O)/C=C/c2cccnc2)cc1.[Cl-]
60 | 4 | CCCCCCCC[N+](C)(C)CC(=O)Nc1ccc(C(=O)/C=C/c2ccc(C(C)(C)C)cc2)cc1.[Cl-]
61 | > 128 | CCCCCCCCCCCCCC[N+](C)(C)CC(=O)Nc1ccc(C(=O)/C=C/c2ccccc2F)cc1.[Cl-]
62 | 32 | CCCCCCCC[N+](C)(C)CC(=O)Nc1ccc(C(=O)/C=C/c2c(F)cccc2F)cc1.[Cl-]
63 | 8 | CCCCCCCC[N+](C)(C)CC(=O)Nc1ccc(C(=O)/C=C/c2ncccc2F)cc1.[Cl-]
64 | 8 | CCCCCCCCCCCC[N+](C)(C)CC(=O)Nc1ccc(C(=O)/C=C/c2ccccc2F)cc1.[Cl-]
65 | 8 | CCCCCCCC[N+](C)(C)CC(=O)Nc1ccc(C(=O)/C=C/c2ccccn2)cc1.[Cl-]

Test system: Salmonella enterica
Assay: Antibacterial activity against Salmonella enterica ATCC 13076 after 16 to 20 hrs by broth microdilution method
Type: functional
Conditions: not given
Method in brief: as §1

Row | SMILES | MIC [µg/mL]
66 | CCCC[N+](C)(C)CC(=O)Nc1ccc(C(=O)/C=C/c2cccs2)cc1.[Cl-] | 128
67 | CCCCCCCC[N+](C)(C)CC(=O)Nc1ccc(C(=O)/C=C/c2cc([N+](=O)[O-])ccc2OCC)cc1.[Cl-] | > 128
68 | CCCCCCCCCCCCCCCCCC[N+](C)(C)CC(=O)Nc1ccc(C(=O)/C=C/c2ccccc2F)cc1.[Cl-] | > 128
69 | CCCC[N+](C)(C)CC(=O)Nc1ccc(C(=O)/C=C/c2ccccc2F)cc1.[Cl-] | 128
70 | CCCC[N+](C)(C)CC(=O)Nc1ccc(C(=O)/C=C/c2ccncc2)cc1.[Cl-] | > 128
71 | CCCCCCCC[N+](C)(C)CC(=O)Nc1cccc(C(=O)/C=C/c2cccs2)c1.[Cl-] | 16

Further lines, results first:

Row | MIC [µg/mL] | SMILES
72 | 32 | CCCCCCCC[N+](C)(C)CC(=O)Nc1ccc(C(=O)/C=C/c2cccc(Br)n2)cc1.[Cl-]
73 | 32 | CCCCCCCC[N+](C)(C)CC(=O)Nc1ccc(C(=O)/C=C/c2ccncc2)cc1.[Cl-]
74 | > 128 | CCCCCCCC[N+](C)(C)CC(=O)Nc1ccc(C(=O)/C=C/c2cccc(F)c2)cc1.[Cl-]
75 | 32 | CCCCCCCC[N+](C)(C)CC(=O)Nc1ccc(C(=O)/C=C/c2cccnc2)cc1.[Cl-]
76 | 16 | CCCCCCCC[N+](C)(C)CC(=O)Nc1ccc(C(=O)/C=C/c2ccc(C(C)(C)C)cc2)cc1.[Cl-]
77 | > 128 | CCCCCCCCCCCCCC[N+](C)(C)CC(=O)Nc1ccc(C(=O)/C=C/c2ccccc2F)cc1.[Cl-]
78 | 128 | CCCCCCCC[N+](C)(C)CC(=O)Nc1ccc(C(=O)/C=C/c2c(F)cccc2F)cc1.[Cl-]
79 | 16 | CCCCCCCC[N+](C)(C)CC(=O)Nc1ccc(C(=O)/C=C/c2ncccc2F)cc1.[Cl-]
80 | 32 | CCCCCCCCCCCC[N+](C)(C)CC(=O)Nc1ccc(C(=O)/C=C/c2ccccc2F)cc1.[Cl-]
81 | 32 | CCCCCCCC[N+](C)(C)CC(=O)Nc1ccc(C(=O)/C=C/c2ccccn2)cc1.[Cl-]

— ChEMBL document CHEMBL4138242, “Synthesis and antibacterial evaluation of novel cationic chalcone derivatives possessing broad spectrum antibacterial activity” (Eur J Med Chem, 2018)
